Measurements taken from ChEMBL document CHEMBL1134480, “Antiplasmodial activity and cytotoxicity of bis-, tris-, and tetraquinolines with linear or cyclic amino linkers” (J Med Chem, 2001).

Tests used:
MRC5 [1] = assay: Cytotoxicity against MRC-5 cells at concentration 1 uM; type: functional; details: Homo sapiens
Outline: (§1)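 MRC-5 human embryonic lung diploid cells were seeded at 5000 per well. After 24 h the cells were washed and exposed to 2-fold drug dilutions in RPMI + 5% FCS, with final DMSO below 0.5%. Incubation was 7 days at 37 °C in 5% CO2. Viability was read by MTT absorbance at 540 nm.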

MRC5 [2] = assay: Cytotoxicity against MRC-5 cells at concentration 32 uM; type: functional; details: Homo sapiens; outline: as §1
MRC5 [3] = assay: Cytotoxicity against MRC-5 cells at concentration 0.5 uM; type: functional; details: Homo sapiens; outline: as §1
MRC5 [4] = assay: Cytotoxicity against MRC-5 cells at concentration 8 uM; type: functional; details: Homo sapiens; outline: as §1
Mus musculus [5] = species: Mus musculus; assay: In vitro cytotoxic activity against mouse peritoneal macrophages at a concentration 8 uM; Non-toxic; type: functional
Mus musculus [6] = species: Mus musculus; assay: In vitro cytotoxic activity against mouse peritoneal macrophages at a concentration 2 uM; Non-toxic; type: functional
Plasmodium falciparum [7] = assay: In vitro growth inhibition of Plasmodium falciparum FcB1R; type: functional, organism-based
Outline: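 Asynchronous P. falciparum cultures were grown in human erythrocytes at 0.5% parasitemia and 1% hematocrit. They were exposed to serial drug dilutions, with DMSO ≤0.1%, for 24 h at 37 °C before adding 0.5 µCi [3H]hypoxanthine per well. Inhibition was measured as incorporated radioactivity versus drug-free controls on the same plate. IC50 came from concentration–response curves, reported as mean ± SD of three independent experiments; FcB1R used several experiments.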

[8] = In vitro cytotoxic activity against mouse peritoneal macrophages at a concentration 32 uM; Toxic; type: toxicity
[9] = In vitro cytotoxic activity against mouse peritoneal macrophages at a concentration 8 uM; Toxic; type: toxicity
Plasmodium falciparum [10] = assay: In vitro growth inhibition of Plasmodium falciparum W2; type: functional, organism-based
Plasmodium falciparum [11] = assay: (§2) In vitro growth inhibition of Plasmodium falciparum D6; type: functional, organism-based
Plasmodium falciparum [12] = assay: In vitro growth inhibition of Plasmodium falciparum F32; type: functional, organism-based
Plasmodium falciparum [13] = assay: as §2; type: functional, organism-based; remark: listed apart in the source
Outline: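 Asynchronous P. falciparum cultures in human erythrocytes (0.5% parasitemia, 1% final hematocrit) exposed to serially diluted drug for 24 h at 37 °C, then pulsed with 0.5 µCi [³H]hypoxanthine per well. Inhibition from incorporated radioactivity versus drug-free control on the same plate; IC50 from concentration-response curve; mean ± SD of three independent experiments. DMSO ≤0.1% final.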

[14] = In vitro cytotoxic activity against mouse peritoneal macrophages at a concentration 2 uM; Toxic; type: toxicity
[15] = In vitro cytotoxicity against mouse peritoneal macrophages at concentration 32 uM; Toxic; type: toxicity

Row | SMILES | cytotoxicity at 1 µM (MRC5 [1]) [%] | cytotoxicity at 32 µM (MRC5 [2]) [%] | cytotoxicity at 0.5 µM (MRC5 [3]) [%] | cytotoxicity at 8 µM (MRC5 [4]) [%] | Cytotoxicity (Mus musculus [5]) | Cytotoxicity (Mus musculus [6]) | IC50 (Plasmodium falciparum [7]) [µM] | Cytotoxicity [8] | Cytotoxicity [9] | IC50 (Plasmodium falciparum [10]) [µM] | IC50 (Plasmodium falciparum [11]) [µM] | IC50 (Plasmodium falciparum [12]) [µM] | IC50 (Plasmodium falciparum [13]) [µM] | Cytotoxicity [14] | Cytotoxicity [15]
1 | NCCC(=O)N1CCN(c2ccnc3cc(Cl)ccc23)CCN(c2ccnc3cc(Cl)ccc23)CC1 | 0 | 0 | 0 | 0 | Not toxic | Not toxic | > 1 |  |  |  |  |  |  |  | 
2 | O=C(O)CCC(=O)N1CCN(c2ccnc3cc(Cl)ccc23)CCN(c2ccnc3cc(Cl)ccc23)CC1 | 1 | 0 | 0 | 0 | Not toxic | Not toxic | > 1 |  |  |  |  |  |  |  | 
3 | CC(N)C(=O)N1CCN(c2ccnc3cc(Cl)ccc23)CCN(c2ccnc3cc(Cl)ccc23)CC1 (configuration not stated) | 0 | 88 | 0 | 0 |  | Not toxic | 0.228 | Toxic | Toxic |  |  |  |  |  | 
4 | O=C(CCC(=O)N1CCN(c2ccnc3cc(Cl)ccc23)CCN(c2ccnc3cc(Cl)ccc23)CC1)N1CCN(c2ccnc3cc(Cl)ccc23)CCN(c2ccnc3cc(Cl)ccc23)CC1 | 0 | 0 | 0 | 0 | Not toxic | Not toxic | 0.0381 |  |  | 0.0295 | 0.0219 | 0.0237 |  |  | 
5 | NCCN(CCNc1ccnc2cc(Cl)ccc12)CCNc1ccnc2cc(Cl)ccc12 | 0 | 51 | 0 | 0 | Not toxic | Not toxic | 0.606 |  |  |  |  |  |  |  | 
6 | O=C(CCCO)N1CCN(c2ccnc3cc(Cl)ccc23)CCN(c2ccnc3cc(Cl)ccc23)CC1 | 0 | 0 | 0 | 0 | Not toxic | Not toxic | 0.93 |  |  |  |  |  |  |  | 
7 | O=C(CCCC(=O)N1CCN(c2ccnc3cc(Cl)ccc23)CCN(c2ccnc3cc(Cl)ccc23)CC1)N1CCN(c2ccnc3cc(Cl)ccc23)CCN(c2ccnc3cc(Cl)ccc23)CC1 | 0 | 0 | 0 | 0 | Not toxic | Not toxic | 0.0183 |  |  | 0.0292 |  | 0.0179 | 0.0185 |  | 
8 | O=C(CCCCCCCN1CCCCC1)N1CCN(c2ccnc3cc(Cl)ccc23)CCN(c2ccnc3cc(Cl)ccc23)CC1 | 0 | 91 | 0 | 91 |  |  | 0.0811 | Toxic | Toxic |  |  |  |  | Toxic | 
9 | Clc1ccc2c(N3CCNCCNCC3)ccnc2c1 | 0 | 0 | 0 | 0 | Not toxic | Not toxic | > 1 |  |  |  |  |  |  |  | 
10 | O=C(CCCCN1CCCCC1)N1CCN(c2ccnc3cc(Cl)ccc23)CCN(c2ccnc3cc(Cl)ccc23)CC1 | 0 | 92 | 0 | 92 |  | Not toxic | 0.132 | Toxic | Toxic |  |  |  |  |  | 
11 | O=C(c1ccc(C(=O)N2CCN(c3ccnc4cc(Cl)ccc34)CCN(c3ccnc4cc(Cl)ccc34)CC2)cc1)N1CCN(c2ccnc3cc(Cl)ccc23)CCN(c2ccnc3cc(Cl)ccc23)CC1 | 0 | 0 | 0 | 0 | Not toxic | Not toxic | 0.266 |  |  |  |  |  |  |  | 
12 | CC(C)(C)OC(=O)NCCC(=O)N1CCN(c2ccnc3cc(Cl)ccc23)CCN(c2ccnc3cc(Cl)ccc23)CC1 | 0 | 100 | 0 | 0 | Not toxic | Not toxic | > 1 |  |  |  |  |  |  |  | Toxic
13 | O=C(CCCC(=O)N1CCN(c2ccnc3cc(Cl)ccc23)CCN(c2ccnc3cc(Cl)ccc23)CC1)N1CCNCCN(c2ccnc3cc(Cl)ccc23)CC1 | 0 | 0 | 0 | 0 | Not toxic | Not toxic | 0.275 |  |  |  |  |  |  |  | 
14 | O=C(CCCCCCCC(=O)N1CCN(c2ccnc3cc(Cl)ccc23)CCN(c2ccnc3cc(Cl)ccc23)CC1)N1CCN(c2ccnc3cc(Cl)ccc23)CCN(c2ccnc3cc(Cl)ccc23)CC1 | 0 | 0 | 0 | 0 | Not toxic | Not toxic | 0.0226 | Toxic |  | 0.0672 | 0.0417 | 0.0463 |  |  | 
15 | O=C(CCCCCCCCCCC(=O)N1CCN(c2ccnc3cc(Cl)ccc23)CCN(c2ccnc3cc(Cl)ccc23)CC1)N1CCN(c2ccnc3cc(Cl)ccc23)CCN(c2ccnc3cc(Cl)ccc23)CC1 | 0 | 0 | 0 | 0 | Not toxic | Not toxic | 0.0791 |  |  | 0.18 | 0.123 | 0.133 |  |  | 
16 | CC(NC(=O)OC(C)(C)C)C(=O)N1CCN(c2ccnc3cc(Cl)ccc23)CCN(c2ccnc3cc(Cl)ccc23)CC1 (configuration not stated) | 0 | 0 | 0 | 0 | Not toxic | Not toxic | 0.463 |  |  |  |  |  |  |  | 
17 | N=C(N)NCCC(=O)N1CCN(c2ccnc3cc(Cl)ccc23)CCN(c2ccnc3cc(Cl)ccc23)CC1 | 0 | 0 | 0 | 0 | Not toxic | Not toxic | > 1 |  |  |  |  |  |  |  | 
18 | Clc1ccc2c(NCCN(CCNc3ccnc4cc(Cl)ccc34)Cc3ccnc4ccccc34)ccnc2c1 | 0 | 0 | 0 | 0 | Not toxic | Not toxic | > 1 |  |  |  |  |  |  |  | 
19 | O=C(O)CCCC(=O)N1CCN(c2ccnc3cc(Cl)ccc23)CCN(c2ccnc3cc(Cl)ccc23)CC1 | 0 | 0 | 0 | 0 | Not toxic | Not toxic | 0.94 |  |  |  |  |  |  |  | 
20 | NC(=O)CCC(=O)N1CCN(c2ccnc3cc(Cl)ccc23)CCN(c2ccnc3cc(Cl)ccc23)CC1 | 0 | 0 | 0 | 0 | Not toxic | Not toxic | 0.98 |  |  |  |  |  |  |  | 
21 | O=C(CNCC(=O)N1CCN(c2ccnc3cc(Cl)ccc23)CCN(c2ccnc3cc(Cl)ccc23)CC1)N1CCN(c2ccnc3cc(Cl)ccc23)CCN(c2ccnc3cc(Cl)ccc23)CC1 | 0 | 0 | 0 | 0 | Not toxic | Not toxic | 0.103 |  |  |  |  |  |  |  | 
22 | O=C(CCCC(=O)N1CCN(c2ccnc3cc(Cl)ccc23)CCN(c2ccnc3cc(Cl)ccc23)CC1)N1CCNCCNCC1 | 0 | 0 | 0 | 0 | Not toxic | Not toxic | > 1 |  |  |  |  |  |  |  | 
23 | O=C(CCCCCCCCCCCN1CCCCC1)N1CCN(c2ccnc3cc(Cl)ccc23)CCN(c2ccnc3cc(Cl)ccc23)CC1 | 11 | 89 | 0 | 92 |  |  | 0.109 | Toxic | Toxic |  |  |  |  | Toxic | 
24 | O=C(CCCOCc1ccccc1)N1CCN(c2ccnc3cc(Cl)ccc23)CCN(c2ccnc3cc(Cl)ccc23)CC1 | 0 | 14 | 0 | 0 | Not toxic | Not toxic | 1 |  |  |  |  |  |  |  | Toxic
